{"source": "ChEMBL document CHEMBL1275331", "about": "“Discovery of a novel 5-HT(3) antagonist/5-HT(1A) agonist 3-amino-5,6,7,8-tetrahydro-2-{4-[4-(quinolin-2-yl)piperazin-1-yl]butyl}quinazolin-4(3H)-one (TZB-30878) as an orally bioavailable agent for irritable bowel syndrome” (J Med Chem, 2010)", "key": {"[1]": {"biological_target": "T1, 5-hydroxytryptamine receptor 3A (Cavia porcellus) (UniProt O70212)", "T1 sequence (whole entry)": "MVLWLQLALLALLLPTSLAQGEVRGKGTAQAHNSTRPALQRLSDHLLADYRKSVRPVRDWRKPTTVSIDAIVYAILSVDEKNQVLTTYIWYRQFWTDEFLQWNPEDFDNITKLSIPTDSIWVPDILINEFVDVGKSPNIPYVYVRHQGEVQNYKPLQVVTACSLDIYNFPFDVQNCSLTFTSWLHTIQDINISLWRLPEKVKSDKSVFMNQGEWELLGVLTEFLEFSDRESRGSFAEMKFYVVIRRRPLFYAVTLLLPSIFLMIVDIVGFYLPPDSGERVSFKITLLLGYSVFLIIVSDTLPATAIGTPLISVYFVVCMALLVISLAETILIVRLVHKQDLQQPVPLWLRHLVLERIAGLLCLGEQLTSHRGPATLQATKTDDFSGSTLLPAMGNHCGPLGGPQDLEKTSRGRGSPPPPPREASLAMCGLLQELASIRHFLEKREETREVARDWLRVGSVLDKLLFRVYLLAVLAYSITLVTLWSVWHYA", "experiment": "Inhibition of 5HT3 receptor-mediated contraction of guinea pig ileum at 0.1 umol/L after 20 mins relative to control", "assay_type": "tissue-based", "how_it_was_run": "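Ileum strips in Tyrode solution at 37 °C, gassed 5% CO2/95% O2, isotonic contractions under 1 g load. After at least 3 stable contractions to 10 μM 2-methyl-5-HT, tissue exposed to compound or DMSO vehicle for 20 min, then 10 μM 2-methyl-5-HT re-added; contraction expressed as % inhibition of control.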"}, "[2]": {"experiment": "Drug level in Sprague-Dawley rat brain at 3 mg/kg, po after 4 hrs by HPLC analysis", "assay_type": "ADME, organism-based", "design": "dose 3 mg/kg, route oral", "settings": "read-out: Drug uptake", "how_it_was_run": "(§1)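 Total compound concentration was measured in brain and blood at 2, 4 and 8 h after a single oral 3 mg/kg dose. Brain/blood ratio was also derived. Values are mean ± SD of three rats.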"}, "[3]": {"experiment": "Drug level in Sprague-Dawley rat blood at 3 mg/kg, po after 4 hrs by HPLC analysis", "assay_type": "ADME, organism-based", "design": "dose 3 mg/kg, route oral", "settings": "whole blood, read-out: Drug uptake", "how_it_was_run": "as §1"}, "[4]": {"experiment": "Ratio of drug level in brain to blood in Sprague-Dawley rat at 3 mg/kg, po after 8 hrs", "assay_type": "ADME, organism-based", "design": "dose 3 mg/kg, route oral", "how_it_was_run": "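Rats dosed 3 mg/kg orally; total compound levels measured in brain and blood at 2, 4 and 8 h, brain/blood ratio derived. Mean ± SD of three rats.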"}, "[5]": {"system": "Rattus norvegicus", "experiment": "Induction of 5HT1A receptor-mediated lower lip retraction behavior in rat at 10 mg/kg, iv after 30 mins", "assay_type": "functional, organism-based", "design": "dose 10 mg/kg", "how_it_was_run": "(§2)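 Rats were conditioned to test procedures over 2 weeks and acclimated to the test cage for 1 h. Vehicle was saline containing diluted HCl. Lower lip retraction and flat body posture were scored on a 0–3 scale at 5, 10, 20 and 30 min after dosing.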"}, "[6]": {"system": "Rattus norvegicus", "experiment": "Induction of 5HT1A receptor-mediated behavioral activity in rat assessed as appearance of flat body posture at 10 mg/kg, iv after 30 mins", "assay_type": "functional, organism-based", "design": "dose 10 mg/kg", "how_it_was_run": "as §2"}, "[7]": {"system": "Rattus norvegicus", "experiment": "Effect on 5HT1A receptor-mediated hypothermic effect in rat assessed as change in rectal temperature at 10 mg/kg, iv after 30 mins", "assay_type": "functional, organism-based", "design": "dose 10 mg/kg", "how_it_was_run": "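Rats were conditioned over 2 weeks and acclimated to the cage for 1 h before dosing (vehicle: saline with diluted HCl). Rectal temperature was recorded with a thermistor probe inserted 3 cm, before and 30 min after administration. The change in temperature was reported.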"}, "[8]": {"biological_target": "T2, Adrenergic receptor alpha-1 (Rattus norvegicus, UniProt P15823+P23944+P43140)", "experiment": "Inhibition of rat alpha1 adrenergic receptor"}, "[9]": {"biological_target": "Adrenergic receptor alpha-2 (Rattus norvegicus, UniProt P22086+P19328+P22909)", "experiment": "Inhibition of rat alpha2 adrenergic receptor"}, "[10]": {"biological_target": "T3, 5-hydroxytryptamine receptor 1A (Homo sapiens, UniProt P08908)", "T3 sequence (P08908 whole entry)": "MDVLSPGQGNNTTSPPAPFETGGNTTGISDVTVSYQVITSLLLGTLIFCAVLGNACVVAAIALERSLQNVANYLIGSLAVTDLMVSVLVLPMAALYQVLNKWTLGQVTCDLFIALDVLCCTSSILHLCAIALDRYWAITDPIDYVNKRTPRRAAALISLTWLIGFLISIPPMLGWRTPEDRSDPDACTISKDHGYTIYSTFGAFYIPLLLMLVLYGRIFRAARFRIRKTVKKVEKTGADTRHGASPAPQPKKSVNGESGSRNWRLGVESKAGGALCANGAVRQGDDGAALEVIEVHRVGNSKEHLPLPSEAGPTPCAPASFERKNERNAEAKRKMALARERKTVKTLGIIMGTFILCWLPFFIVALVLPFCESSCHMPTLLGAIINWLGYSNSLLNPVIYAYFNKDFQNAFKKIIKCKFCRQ", "experiment": "Binding affinity to human 5HT1A receptor", "how_it_was_run": "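CHO-cell membranes with human 5-HT1A were incubated with 0.25 nmol/L [3H]8-OH-DPAT (final) for 60 min at 27 °C. Buffer: 50 mM Tris-HCl, 10 mM MgSO4, 0.5 mM EDTA, 0.1% ascorbic acid, pH 7.4. Compound came from 270 μmol/L DMSO stock, diluted in buffer. Filtration was through GF/C presoaked in 0.3% polyethyleneimine, with two cold Tris washes. Run in duplicate or triplicate; percent inhibition of binding calculated.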"}, "[11]": {"biological_target": "T2, Adrenergic receptor alpha-1", "experiment": "Displacement of [3H]prazosin from rat cerebral cortex alpha1 adrenergic receptor", "assay_type": "tissue-based"}, "[12]": {"biological_target": "D(1A) dopamine receptor (Homo sapiens, UniProt P21728)", "sequence (P21728 whole entry)": "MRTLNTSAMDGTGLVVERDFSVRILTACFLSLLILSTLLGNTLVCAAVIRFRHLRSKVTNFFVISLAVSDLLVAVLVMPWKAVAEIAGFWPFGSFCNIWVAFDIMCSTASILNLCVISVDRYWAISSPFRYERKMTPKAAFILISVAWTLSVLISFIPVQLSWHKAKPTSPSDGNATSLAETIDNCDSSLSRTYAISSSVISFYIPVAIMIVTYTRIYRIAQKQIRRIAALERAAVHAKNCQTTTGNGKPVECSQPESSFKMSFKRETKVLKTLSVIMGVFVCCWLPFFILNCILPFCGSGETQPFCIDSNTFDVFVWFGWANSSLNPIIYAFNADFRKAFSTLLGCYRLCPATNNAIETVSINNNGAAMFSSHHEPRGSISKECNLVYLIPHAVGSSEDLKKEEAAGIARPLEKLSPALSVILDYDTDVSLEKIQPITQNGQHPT", "experiment": "Displacement of [3H]SCH23390 from human recombinant dopamine D1 receptor"}, "[13]": {"biological_target": "Muscarinic acetylcholine receptor M1 (Homo sapiens, UniProt P11229)", "sequence (P11229 whole entry)": "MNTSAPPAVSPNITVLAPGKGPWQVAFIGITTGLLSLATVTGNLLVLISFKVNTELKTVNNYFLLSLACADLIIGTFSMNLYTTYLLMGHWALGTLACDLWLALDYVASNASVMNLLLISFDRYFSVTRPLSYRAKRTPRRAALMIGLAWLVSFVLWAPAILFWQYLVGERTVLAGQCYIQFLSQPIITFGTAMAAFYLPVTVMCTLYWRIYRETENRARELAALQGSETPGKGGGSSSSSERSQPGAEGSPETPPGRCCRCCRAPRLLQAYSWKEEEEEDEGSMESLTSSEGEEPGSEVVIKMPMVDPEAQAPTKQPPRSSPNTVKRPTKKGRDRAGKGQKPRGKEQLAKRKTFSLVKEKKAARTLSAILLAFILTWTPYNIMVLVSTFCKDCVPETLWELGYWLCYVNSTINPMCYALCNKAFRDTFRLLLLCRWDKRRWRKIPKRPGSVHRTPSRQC", "experiment": "Displacement of [3H]pirenzepine from human recombinant muscarinic M1 receptor"}, "[14]": {"biological_target": "Substance-K receptor (Homo sapiens, UniProt P21452)", "sequence (P21452 whole entry)": "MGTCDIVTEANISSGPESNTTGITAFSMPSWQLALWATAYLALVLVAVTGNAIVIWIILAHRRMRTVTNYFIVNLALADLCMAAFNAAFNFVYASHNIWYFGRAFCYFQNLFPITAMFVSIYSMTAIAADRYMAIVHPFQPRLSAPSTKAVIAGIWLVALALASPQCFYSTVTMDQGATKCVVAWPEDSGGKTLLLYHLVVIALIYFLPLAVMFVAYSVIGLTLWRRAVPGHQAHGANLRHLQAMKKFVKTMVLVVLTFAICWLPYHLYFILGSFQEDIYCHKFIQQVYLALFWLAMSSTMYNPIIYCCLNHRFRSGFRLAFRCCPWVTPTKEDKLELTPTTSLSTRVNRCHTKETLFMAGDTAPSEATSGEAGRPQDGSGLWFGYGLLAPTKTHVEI", "experiment": "Displacement of [125I]NKA from human recombinant NK2 receptor"}, "[15]": {"biological_target": "Kappa-type opioid receptor (Cavia porcellus, UniProt P41144)", "sequence (P41144 whole entry)": "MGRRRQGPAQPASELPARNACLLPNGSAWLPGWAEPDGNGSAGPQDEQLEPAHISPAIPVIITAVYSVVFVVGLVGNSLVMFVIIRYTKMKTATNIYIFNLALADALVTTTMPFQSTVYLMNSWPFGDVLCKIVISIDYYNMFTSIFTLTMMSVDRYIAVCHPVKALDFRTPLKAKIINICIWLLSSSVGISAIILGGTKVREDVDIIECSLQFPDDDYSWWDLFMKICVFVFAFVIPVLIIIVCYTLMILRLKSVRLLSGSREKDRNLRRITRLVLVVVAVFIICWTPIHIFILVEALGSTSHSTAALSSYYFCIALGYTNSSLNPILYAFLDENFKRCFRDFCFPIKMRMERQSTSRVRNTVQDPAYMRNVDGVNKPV", "experiment": "Displacement of [3H]U69593 from guinea pig cerebellum kappa opioid receptor", "assay_type": "tissue-based"}, "[16]": {"biological_target": "T3, 5-hydroxytryptamine receptor 1A", "experiment": "Displacement of 8-hydroxy-[3H]DPAT from human recombinant 5HT1A receptor"}, "[17]": {"biological_target": "5-hydroxytryptamine receptor 5A (Homo sapiens, UniProt P47898)", "sequence (P47898 whole entry)": "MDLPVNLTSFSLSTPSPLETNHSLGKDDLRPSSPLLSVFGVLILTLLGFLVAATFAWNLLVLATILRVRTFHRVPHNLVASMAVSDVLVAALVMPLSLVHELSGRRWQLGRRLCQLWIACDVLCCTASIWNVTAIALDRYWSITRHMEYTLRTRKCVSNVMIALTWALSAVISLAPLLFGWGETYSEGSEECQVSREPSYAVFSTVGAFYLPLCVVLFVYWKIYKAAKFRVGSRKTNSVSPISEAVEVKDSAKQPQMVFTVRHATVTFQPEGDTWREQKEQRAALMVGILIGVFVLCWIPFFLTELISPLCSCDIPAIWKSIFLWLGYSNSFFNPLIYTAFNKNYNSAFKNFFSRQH", "experiment": "Displacement of [3H]LSD from human recombinant 5HT5A receptor"}, "[18]": {"biological_target": "Sodium-dependent noradrenaline transporter (Homo sapiens, UniProt P23975)", "sequence (P23975 whole entry)": "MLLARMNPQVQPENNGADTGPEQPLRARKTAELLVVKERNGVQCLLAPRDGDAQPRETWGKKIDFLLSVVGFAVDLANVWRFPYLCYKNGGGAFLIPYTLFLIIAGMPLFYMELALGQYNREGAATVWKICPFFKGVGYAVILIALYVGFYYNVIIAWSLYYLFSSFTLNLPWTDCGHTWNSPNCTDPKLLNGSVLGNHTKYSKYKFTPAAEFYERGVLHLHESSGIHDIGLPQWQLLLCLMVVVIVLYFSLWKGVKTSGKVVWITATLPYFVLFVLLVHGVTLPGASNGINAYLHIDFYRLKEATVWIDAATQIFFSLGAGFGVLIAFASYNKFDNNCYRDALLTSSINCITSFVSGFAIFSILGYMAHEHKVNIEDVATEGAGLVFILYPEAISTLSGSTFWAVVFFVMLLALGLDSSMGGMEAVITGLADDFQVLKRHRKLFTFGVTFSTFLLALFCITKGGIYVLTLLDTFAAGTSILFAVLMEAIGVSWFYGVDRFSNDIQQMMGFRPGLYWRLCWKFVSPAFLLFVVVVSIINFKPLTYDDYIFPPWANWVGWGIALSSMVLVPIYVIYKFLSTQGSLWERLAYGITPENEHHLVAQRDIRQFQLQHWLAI", "experiment": "Displacement of [3H]nisoxetine from human recombinant NET"}, "[19]": {"biological_target": "Sodium-dependent dopamine transporter (Homo sapiens, UniProt Q01959)", "sequence (Q01959 whole entry)": "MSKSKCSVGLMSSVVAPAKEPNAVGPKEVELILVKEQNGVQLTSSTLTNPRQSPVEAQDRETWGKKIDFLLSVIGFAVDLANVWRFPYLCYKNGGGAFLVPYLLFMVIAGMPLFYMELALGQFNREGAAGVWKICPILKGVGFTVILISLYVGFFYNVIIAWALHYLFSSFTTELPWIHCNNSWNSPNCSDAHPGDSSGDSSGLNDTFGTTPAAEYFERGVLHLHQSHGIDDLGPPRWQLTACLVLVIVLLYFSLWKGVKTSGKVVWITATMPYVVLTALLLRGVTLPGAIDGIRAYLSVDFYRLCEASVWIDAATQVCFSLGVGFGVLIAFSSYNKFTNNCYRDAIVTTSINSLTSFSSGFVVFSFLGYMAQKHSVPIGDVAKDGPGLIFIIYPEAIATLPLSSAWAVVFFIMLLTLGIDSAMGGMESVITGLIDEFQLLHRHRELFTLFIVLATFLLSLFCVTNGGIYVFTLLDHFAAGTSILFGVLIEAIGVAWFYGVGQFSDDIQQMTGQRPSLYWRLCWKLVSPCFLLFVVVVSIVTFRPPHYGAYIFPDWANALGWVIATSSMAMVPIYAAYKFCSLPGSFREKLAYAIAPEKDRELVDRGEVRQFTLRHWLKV", "experiment": "Displacement of [3H]BTCP from human recombinant DAT"}}, "note": "Active and inactive are the calls of the source. No cut-off for these calls is given here.", "data": [{"compound": "Nn1c(CCCCN2CCN(c3ccc4ccccc4n3)CC2)nc2c(c1=O)CCCC2", "values": [{"measurement": "inhibition", "setting": "[1]", "value": 70.4, "unit": "%"}, {"measurement": "concentration at 4 h", "setting": "[2]", "value": 70.2, "unit": "nM"}, {"measurement": "concentration at 4 h", "setting": "[3]", "value": 16.8, "unit": "nM"}, {"measurement": "Kp at 8 h", "setting": "[4]", "value": 6.54}, {"measurement": "Activity", "setting": "[5]", "value": "Active"}, {"measurement": "Activity", "setting": "[6]", "value": "Active"}, {"measurement": "deltaT", "setting": "[7]", "value": -1.4, "unit": "°C"}, {"measurement": "IC50", "setting": "[8]", "value": "> 100", "unit": "nM"}, {"measurement": "IC50", "setting": "[9]", "value": "> 100", "unit": "nM"}, {"measurement": "Ki", "setting": "[10]", "value": 0.701, "unit": "nM"}, {"measurement": "IC50", "setting": "[11]", "value": 1, "unit": "×10⁻⁶ mol/L"}, {"measurement": "IC50", "setting": "[12]", "value": "> 1000", "unit": "nM"}, {"measurement": "IC50", "setting": "[13]", "value": "> 1000", "unit": "nM"}, {"measurement": "IC50", "setting": "[14]", "value": "> 1000", "unit": "nM"}, {"measurement": "IC50", "setting": "[15]", "value": "> 1000", "unit": "nM"}, {"measurement": "IC50", "setting": "[16]", "value": "> 1.36", "unit": "nM"}, {"measurement": "IC50", "setting": "[17]", "value": "> 1000", "unit": "nM"}, {"measurement": "IC50", "setting": "[18]", "value": "> 1000", "unit": "nM"}, {"measurement": "IC50", "setting": "[19]", "value": "> 1000", "unit": "nM"}]}]}
